Source: ChEMBL document CHEMBL1135616, “Synthesis of novel 4,1-benzoxazepine derivatives as squalene synthase inhibitors and their inhibition of cholesterol synthesis” (J Med Chem, 2002)

Columns and labels:
[1] = system: Rattus norvegicus; assay: Compound at a dose of 1 mg/kg was administered orally to 6 week old male Wistar rats and was evaluated for the inhibition of sterol synthesis; format: functional; conditions: route oral
In short: (§1)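 Oral dosing of 6-week-old male Wistar rats with test compound suspended in 0.5% methylcellulose. [14C]acetate (50 μCi/kg) given iv 1 h after the dose; animals killed 1 h later. Livers saponified and extracted with petroleum ether. Sterols precipitated with 0.5% digitonin in 50% ethanol (4 h, room temperature), then counted. Result is % inhibition vs control, mean ± SD (n = 6-10), Dunnett's test.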

[2] = species on record: Rattus norvegicus; assay: Concentration required for 50% inhibitory activity against cholesterol synthesis in rat liver; format: functional
In short: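 In vivo hepatic sterol synthesis in 6-week-old male Wistar rats. Oral doses of 1, 3 and 10 mg/kg in 0.5% methylcellulose. [14C]acetate (50 μCi/kg) iv 1 h post-dose; killed 1 h later. Radioactivity of digitonin-precipitable liver sterols measured. ED50 is the oral dose giving 50% inhibition of sterol synthesis.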

[3] = molecular target: T1, Squalene synthase (Homo sapiens, UniProt P37268); assay: Inhibition of squalene synthase from human hepatoma cells (HepG2)
T1 sequence (P37268 whole entry): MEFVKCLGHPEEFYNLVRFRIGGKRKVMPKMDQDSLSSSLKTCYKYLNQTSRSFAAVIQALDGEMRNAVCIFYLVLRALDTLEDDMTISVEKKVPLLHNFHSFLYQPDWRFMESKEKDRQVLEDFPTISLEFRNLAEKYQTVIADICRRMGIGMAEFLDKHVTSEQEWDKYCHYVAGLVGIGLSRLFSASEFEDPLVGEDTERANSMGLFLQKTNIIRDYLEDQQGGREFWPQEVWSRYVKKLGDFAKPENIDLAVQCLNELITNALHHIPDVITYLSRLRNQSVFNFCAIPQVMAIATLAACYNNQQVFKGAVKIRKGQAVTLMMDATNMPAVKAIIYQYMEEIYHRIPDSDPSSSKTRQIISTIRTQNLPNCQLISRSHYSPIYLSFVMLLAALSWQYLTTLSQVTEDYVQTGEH
In short: (§2)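 Enzyme source: microsomes from HepG2 cells grown in DMEM/10% FBS, sonicated in phosphate/nicotinamide/MgCl2 buffer. Reaction contained 5 µM [1-3H]FPP, 1 mM NADPH, 5 mM MgCl2, 6 mM glutathione, 100 mM potassium phosphate pH 7.4, 2% DMSO final, 0.8 µg protein. Run 45 min at 37 °C. Chloroform-extracted [3H]squalene counted. IC50 from one run in duplicate.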

[4] = system: Rattus norvegicus; assay: Compound at a dose of 3 mg/kg was administered orally to 6 week old male Wistar rats and was evaluated for the inhibition of sterol synthesis; format: functional; conditions: route oral; in short: as §1
[5] = system: Rattus norvegicus; assay: In vivo inhibition of sterol synthesis in rats following 10 mg/kg p.o.; format: functional; conditions: for inhibition in vivo at 10 mg/kg: Rattus norvegicus, po; in short: as §1
[6] = molecular target: T1, Squalene synthase; assay: Inhibitory activity against squalene synthase derived from human hepatoma cells (HepG2); in short: as §2
[7] = system: Rattus norvegicus; assay: Compound at a dose of 3 mg/kg was dministered orally to 6 week old male Wistar rats and was evaluated for the inhibition of terol synthesis; format: functional; conditions: route oral; in short: as §1
[8] = system: Rattus norvegicus; assay: Compound was evaluated in vivo for its inhibitory activity against cholesterol synthesis in rat liver; format: functional; in short: as §1

SMILES | IC50 [3] [nM] | inhibition in vivo at 10 mg/kg [5] [%] | other results
COc1cccc([C@H]2O[C@H](CC(=O)N3CCC(CC(=O)O)CC3)C(=O)N(CC(C)(C)CO)c3ccc(Cl)cc32)c1OC | 45 | 77 | inhibition in vivo at 1 mg/kg [1]: 11%; ED50 [2]: 6.8 mg/kg; inhibition in vivo at 3 mg/kg [4]: 20%; Inhibition ([5]; route oral, 10 mg/kg): 64%
COc1cccc([C@H]2O[C@H](CC(=O)NCCC(=O)O)C(=O)N(CC(C)(C)CO)c3ccc(Cl)cc32)c1OC | 15 | 19 | 
COc1cccc([C@H]2O[C@H](CC(=O)NCCCC(=O)O)C(=O)N(CC(C)(C)CO)c3ccc(Cl)cc32)c1OC | 32 | 59 | 
CCC(=O)OCC(C)(C)CN1C(=O)[C@@H](CC(=O)N2CCC(CC(=O)O)CC2)O[C@H](c2cccc(OC)c2OC)c2cc(Cl)ccc21 | 87 | 40 | 
COc1cccc([C@H]2O[C@H](CC(=O)N[C@@H](C)C(=O)O)C(=O)N(CC(C)(C)CO)c3ccc(Cl)cc32)c1OC | 21 | 14 | 
COc1cccc([C@H]2O[C@H](CC(=O)N3CCC(CC(=O)O)CC3)C(=O)N(CC(C)(C)COCOC(=O)C(C)(C)C)c3ccc(Cl)cc32)c1OC |  | 43 | IC50 [6]: 471 nM
COc1cccc([C@H]2O[C@H](CC(=O)N[C@H](C)C(=O)O)C(=O)N(CC(C)(C)CO)c3ccc(Cl)cc32)c1OC | 18 | 31 | 
COc1cccc([C@H]2O[C@H](CC(=O)N3CCC(CCCC(=O)O)CC3)C(=O)N(CC(C)(C)CO)c3ccc(Cl)cc32)c1OC | 70 | 87 | 
COc1cccc([C@H]2O[C@H](CC(=O)NCCCCC(=O)O)C(=O)N(CC(C)(C)CO)c3ccc(Cl)cc32)c1OC | 38 | 50 | 
COc1cccc([C@H]2O[C@H](CC(=O)N3CCC(CCC(=O)O)CC3)C(=O)N(CC(C)(C)CO)c3ccc(Cl)cc32)c1OC | 61 | 76 | 
COc1cccc([C@H]2O[C@H](CC(=O)N3CCC(CC(=O)O)CC3)C(=O)N(CC(C)(C)COC(=O)C(C)C)c3ccc(Cl)cc32)c1OC |  | 34 | IC50 [6]: 89 nM
COc1cccc([C@H]2O[C@H](CC(=O)N3CCC(CC(=O)O)CC3)C(=O)N(CC(C)(C)COC(C)=O)c3ccc(Cl)cc32)c1OC [LAPAQUISTAT ACETATE] | 78 | 81 | inhibition in vivo at 3 mg/kg [7]: 42%; inhibition in vivo at 1 mg/kg [1]: 31%; ED50 [2]: 2.9 mg/kg
COc1cccc([C@H]2O[C@H](CC(=O)N(C)CC(=O)O)C(=O)N(CC(C)(C)CO)c3ccc(Cl)cc32)c1OC | 18 | -1 | 
CCCC(=O)OCC(C)(C)CN1C(=O)[C@@H](CC(=O)N2CCC(CC(=O)O)CC2)O[C@H](c2cccc(OC)c2OC)c2cc(Cl)ccc21 | 93 | 30 | 
COc1cccc([C@H]2O[C@H](CC(=O)N3CCC(C(=O)O)CC3)C(=O)N(CC(C)(C)CO)c3ccc(Cl)cc32)c1OC |  | 26 | 
COc1cccc([C@H]2O[C@H](CC(=O)[O-])C(=O)N(CC(C)(C)C)c3ccc(Cl)cc32)c1OC.[Na+] |  |  | ED50 [8]: 3 mg/kg
COc1cccc([C@H]2O[C@H](CC(=O)NCC(=O)O)C(=O)N(CC(C)(C)CO)c3ccc(Cl)cc32)c1OC | 15 | 14 | 
COc1cccc([C@H]2O[C@H](CC(=O)NC(CC(C)C)C(=O)O)C(=O)N(CC(C)(C)CO)c3ccc(Cl)cc32)c1OC (stereo partly specified) | 28 | 14 | 
